What is called GI50 is the concentration giving 50% growth inhibition. By IC50 is commonly meant the midpoint of a concentration-inhibition curve.

18 molecules from ChEMBL document CHEMBL5154861, “Overcoming Paradoxical Kinase Priming by a Novel MNK1 Inhibitor” (J Med Chem, 2022) can be followed below.

Data set [1] concerns the target T1, MAP kinase-interacting serine/threonine-protein kinase 1 (Homo sapiens, UniProt Q9BUB5). The experiment in a line: Inhibition of human recombinant full length GST-tagged MNK1 expressed in baculovirus expression system assessed as residual activity at 10 uM using S6 peptide as substrate in presence of [gamma-33P]-ATP incubated for 60 mins by radiometric scintillation counting method relative to control. A digest of the protocol:
(§1)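 Radiometric 33PanQinase assay at 10 μM compound (final 1% DMSO). The buffer was 70 mM HEPES-NaOH pH 7.5 with 3 mM MgCl2, 3 mM MnCl2, 3 μM orthovanadate, 1.2 mM DTT and 50 μg/mL PEG20000. […] Reactions ran 60 min at 30 °C, were stopped with 2% H3PO4 and read by scintillation. Residual activity was calculated against high/low controls.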
Target sequence in this assay (Q9BUB5 whole entry, looked up): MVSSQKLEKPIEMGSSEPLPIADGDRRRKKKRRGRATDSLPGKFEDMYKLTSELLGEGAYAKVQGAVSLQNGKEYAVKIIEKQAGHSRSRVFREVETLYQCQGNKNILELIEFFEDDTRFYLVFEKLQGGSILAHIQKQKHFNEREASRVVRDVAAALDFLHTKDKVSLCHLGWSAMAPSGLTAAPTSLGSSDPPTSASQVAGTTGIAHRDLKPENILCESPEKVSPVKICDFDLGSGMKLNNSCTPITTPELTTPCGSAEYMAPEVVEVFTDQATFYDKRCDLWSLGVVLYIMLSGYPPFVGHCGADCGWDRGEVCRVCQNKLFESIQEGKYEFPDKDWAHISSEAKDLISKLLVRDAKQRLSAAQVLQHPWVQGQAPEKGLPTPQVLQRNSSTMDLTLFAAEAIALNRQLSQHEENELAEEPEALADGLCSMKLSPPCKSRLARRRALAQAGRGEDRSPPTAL

Data set [2] concerns the target T2, MAP kinase-interacting serine/threonine-protein kinase 2 (Homo sapiens, UniProt Q9HBH9). Description: Inhibition of human recombinant full length GST-tagged MNK2 expressed in insect cells assessed as residual activity at 10 uM using S6 peptide as substrate in presence of [gamma-33P]-ATP incubated for 60 mins by radiometric scintillation counting method relative to control. In outline:
as §1
Target sequence in this assay (Q9HBH9 whole entry, looked up): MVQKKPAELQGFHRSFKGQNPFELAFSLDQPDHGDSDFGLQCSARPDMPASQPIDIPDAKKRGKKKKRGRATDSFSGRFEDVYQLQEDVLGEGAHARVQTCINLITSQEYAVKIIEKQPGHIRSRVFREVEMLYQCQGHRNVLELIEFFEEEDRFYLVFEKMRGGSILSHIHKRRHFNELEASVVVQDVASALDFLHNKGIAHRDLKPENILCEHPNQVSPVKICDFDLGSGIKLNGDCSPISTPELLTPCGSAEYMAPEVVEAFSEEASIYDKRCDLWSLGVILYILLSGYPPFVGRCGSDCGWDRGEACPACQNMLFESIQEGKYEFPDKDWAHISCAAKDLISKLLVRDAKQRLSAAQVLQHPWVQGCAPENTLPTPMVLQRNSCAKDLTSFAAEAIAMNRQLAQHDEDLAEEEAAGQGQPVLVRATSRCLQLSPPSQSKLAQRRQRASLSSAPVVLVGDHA

For data set [3], the target named is T1, MAP kinase-interacting serine/threonine-protein kinase 1. The experiment in a line: Inhibition of MNK1 in human MDA-MB-231 cells assessed as inhibition of eIF4E phosphorylation at 10 uM by Western blot analysis. The conditions noted are these: time 0.5-72 hrs, TDE = time-dependent effect. Format: cell-based. In outline: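 MDA-MB-231 cells were exposed to 10 μM inhibitor for various times. Phospho-eIF4E (Ser209) versus total eIF4E was then assessed by immunoblot of total lysates (20–25 μg protein), with ECL detection.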
Target sequence in this assay (Q9BUB5 whole entry, looked up): as the sequence (Q9BUB5 whole entry, looked up) above

Data set [4] addresses T3, MAP kinase-interacting serine/threonine-protein kinase 1/2 (Homo sapiens) (UniProt Q9HBH9+Q9BUB5). The experiment in a line: Inhibition of MNK1/MNK2 in human MDA-MB-231 cells assessed as reduction in eIF4E phosphorylation incubated for 24 hrs by Western blot analysis. Format: cell-based. The conditions noted are these: dose 0.3-10 µM, DDE = dose-dependent effect. In outline: (§2)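 MDA-MB-231 cells, grown in DMEM with 10% heat-inactivated FBS and pen/strep at 37 °C and 5% CO2, were seeded at 6000 cells/cm2 24 h before a 24 h inhibitor exposure. DMSO was kept below 0.5% as the vehicle control. Total lysates (RIPA-type buffer with phosphatase/protease inhibitors, 20–25 μg) were immunoblotted with phospho- and total antibodies at 1:1000, using ECL detection.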
Background: In western blotting, separated proteins are transferred to a membrane and probed.

In data set [5] the target is T3, MAP kinase-interacting serine/threonine-protein kinase 1/2 (Homo sapiens). Description: Inhibition of MNK1/MNK2 in human IMR-90 cells assessed as inhibition of eIF4E phosphorylation incubated for 24 hrs by Western blot analysis. Format: cell-based. The conditions noted are these: dose 0.3-10 µM, DDE = dose-dependent effect.
Data set [6] concerns MDA-MB-468. Description: Growth inhibition of human MDA-MB-468 cells measured after 72 hrs by crystal violet staining based assay. Format: functional. In outline:
(§3)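 Cells were seeded at 6000 cells/cm2, and 24 h later were treated with a range of concentrations (DMSO below 0.5%) for 72 h. They were fixed with 4% formaldehyde for 30 min and stained with 0.5% crystal violet for 15 min. Dye was eluted in 15% acetic acid and read as OD at 595 nm. Results are from three independent experiments, reported as SD; GI50 values were derived from the curves.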

For data set [7], the target named is T3, MAP kinase-interacting serine/threonine-protein kinase 1/2 (Homo sapiens). The experiment in a line: Inhibition of MNK1/MNK2 in human MDA-MB-468 cells assessed as inhibition of eIF4E phosphorylation incubated for 24 hrs by Western blot analysis. Format: cell-based. The note with it: dose 0.3-10 µM, DDE = dose-dependent effect.
Data set [8] has as its system MDA-MB-231. Description: Growth inhibition of human MDA-MB-231 cells measured after 72 hrs by crystal violet staining based assay. It is filed as functional. In outline: as §3
In data set [9] the target is Eukaryotic translation initiation factor 4E (Homo sapiens) (UniProt P06730). Description: Inhibition of eIF4E phosphorylation in human MDA-MB-231 cells at 5 to 20 uM pretreated for 3 hrs followed by UV irradiation and recovery for 40 mins with compound by Western blot analysis. It is filed as cell-based. The conditions noted are these: dose 5-20 µM, time 220.0 min. In outline:
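MDA-MB-231 cells were pretreated with inhibitor for 3 h and then UV-irradiated. They recovered for 40 min at 37 °C with the inhibitor still present. Total lysates were immunoblotted for phospho-eIF4E and pathway markers (p-MNK1, p-p38, p-HSP27, p-ERK, p-p90RSK).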

Data set [10] relates to IMR-90. The experiment in a line: Cytotoxicity against human IMR-90 cells assessed as increase in dead cells at 2.5 to 40 uM by Hoechst/propidium iodide staining based microscopic analysis. Format: toxicity, cell-based. The conditions noted are these: imr-90, 40 µM, dose 2.5-40 µM. A digest of the protocol: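 Cells were grown and treated for 72 h as in the crystal violet assay, with cisplatin and DMSO as controls. Before fixation, PI (2.5 μM) and Hoechst (0.05 mg/mL) were added to the medium for 30 min. At least 100 cells per condition were counted microscopically, and PI-positive cells were scored as a percentage of Hoechst-positive cells. Three independent experiments were done.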

Data set [11] relates to IMR-90. Description: Cytotoxicity against human IMR-90 cells assessed as reduction in cell viability measured after 72 hrs by crystal violet staining based assay. Format: functional. In outline: as §3
For data set [12], the system named is MDA-MB-231. The experiment in a line: Cytotoxicity against human MDA-MB-231 cells assessed as reduction in cell viability at 20 uM measured after 72 hrs by crystal violet staining based assay relative to control. Format: functional. In outline:
as §3

In data set [13] the target is T3, MAP kinase-interacting serine/threonine-protein kinase 1/2 (Homo sapiens). Description: Inhibition of MNK1/MNK2 in human MDA-MB-231 cells assessed as inhibition of eIF4E phosphorylation at 20 uM incubated for 24 hrs by Western blot analysis. Format: cell-based. A digest of the protocol: as §2
The test system of data set [14] is MDA-MB-231. Description: Cytotoxicity against human MDA-MB-231 cells assessed as reduction in cell viability measured after 72 hrs by crystal violet staining based assay. The conditions noted are these: dose 2.5-40 µM, DDE = dose-dependent effect. It is filed as functional. In outline:
as §3

For data set [15], the system named is IMR-90. Description: Cytotoxicity against human IMR-90 cells assessed as reduction in cell viability at 20 uM measured after 72 hrs by crystal violet staining based assay. The conditions noted are these: imr-90, 72 h. Format: toxicity. In outline:
as §3

Data set [16] has as its target T3, MAP kinase-interacting serine/threonine-protein kinase 1/2 (Homo sapiens). The experiment in a line: Inhibition of MNK1/MNK2 in human MCF7 cells assessed as inhibition of eIF4E phosphorylation incubated for 24 hrs by Western blot analysis. It is filed as cell-based. The note with it: dose 0.3-10 µM, DDE = dose-dependent effect.
For data set [17], the system named is MCF7. The experiment in a line: Growth inhibition of human MCF7 cells measured after 72 hrs by crystal violet staining based assay. It is filed as functional. A digest of the protocol: as §3
Data set [18] addresses T1, MAP kinase-interacting serine/threonine-protein kinase 1. The experiment in a line: Inhibition of human recombinant full length GST-tagged MNK1 expressed in baculovirus expression system using S6 peptide as substrate in presence of [gamma-33P]-ATP incubated for 60 mins by radiometric scintillation counting method. In outline: (§4)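 Ten compound concentrations from 5 × 10–5 to 1.5 × 10–9 M were tested, and residual activity was calculated from cpm relative to high and low controls.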
Target sequence in this assay (Q9BUB5 whole entry): as the sequence (Q9BUB5 whole entry, looked up) above

For data set [19], the species on record is Homo sapiens. The experiment in a line: Selectivity ratio of IC50 for inhibition of human recombinant full length GST-tagged MNK2 to IC50 for inhibition of human recombinant full length GST-tagged MNK1. A digest of the protocol: as §4
Data set [20] addresses T2, MAP kinase-interacting serine/threonine-protein kinase 2. The experiment in a line: Inhibition of human recombinant full length GST-tagged MNK2 expressed in insect cells using S6 peptide as substrate in presence of [gamma-33P]-ATP incubated for 60 mins by radiometric scintillation counting method. In outline:
as §4
Target sequence in this assay (Q9HBH9 whole entry): as the sequence (Q9HBH9 whole entry, looked up) above

The target in data set [21] is T1, MAP kinase-interacting serine/threonine-protein kinase 1. Description: Activation of MNK1 in human MDA-MB-231 cells assessed as increase in MNK1 phosphorylation at T209/T214 residues at 1.6 to 100 uM incubated for 24 hrs by Western blot analysis. The note with it: filed as activator, dose 1.6-100 µM. Format: cell-based. A digest of the protocol: as §2
Target sequence in this assay (Q9BUB5 whole entry, looked up): as the sequence (Q9BUB5 whole entry, looked up) above
For data set [22], the system named is HEK293. Description: Potentiation of MNK1/eIF4E interaction in HEK293 cells assessed as increase in MNK1 phosphorylation at T209/T214 residues at 100 nM preincubated for 24 hrs followed by UV irradiation and recovery for 40 mins by immunoprecipitation based Western blot assay. It is filed as cell-based. The note with it: Homo sapiens, filed as activator, in the assay text read “MNK1/eIF4G interaction” for “MNK1/eIF4E interaction”. A digest of the protocol:
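HEK-293 cells were exposed to DMSO or inhibitor (100 nM) for 24 h, irradiated with UV at 60 J/m2 and recovered for 40 min at 37 °C. Endogenous eIF4G was immunoprecipitated from about 2 mg of precleared NP-40 lysate on protein A beads overnight at 4 °C. The IP and input were immunoblotted for MNK1 and p-MNK1.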

Data set [23] has as its target T1, MAP kinase-interacting serine/threonine-protein kinase 1. The experiment in a line: Activation of MNK1 in human MDA-MB-231 cells assessed as increase in ERK expression at 25 to 100 uM incubated for 24 hrs by Western blot analysis. It is filed as cell-based. The note with it: filed as activator, dose 25-100 µM. A digest of the protocol: as §2
Target sequence in this assay (Q9BUB5 whole entry, looked up): as above

Calls of active or inactive are those of the source. The calls are words filed in the database; no cut-off is given here. Where only a bound is given, the exact number is not on record here.

Eukaryotic translation initiation factor 4E (Homo sapiens), sequence (P06730 whole entry): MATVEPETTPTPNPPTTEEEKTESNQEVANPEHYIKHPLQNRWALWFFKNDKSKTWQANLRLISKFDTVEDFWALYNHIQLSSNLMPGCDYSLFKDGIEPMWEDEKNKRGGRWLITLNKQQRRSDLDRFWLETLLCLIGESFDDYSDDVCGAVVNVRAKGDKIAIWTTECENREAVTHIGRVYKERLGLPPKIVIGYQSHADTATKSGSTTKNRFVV

As to `Nc1c2c(-c3ccccc3)c(Cl)c(Cl)nc2nn1-c1ccccc1`, the results for the Activity in data set [1] and in [2] were 103% and 102%, respectively.
With `COc1ccc(-c2cc(-c3ccccc3OC)nc3[nH]nc(N)c23)cc1`, the Activity in data set [1] amounted to 63%; in data set [2], 109%.
Regarding `Nc1c2cc(-c3c(Cl)cccc3Cl)c(Cl)nc2nn1-c1ccccc1`, the results for the Activity in [1] and in data set [2] were 97% and 99%, respectively.
As to `Nc1n[nH]c2nc(-c3ccccc3)cc(-c3ccccc3)c12`, the inhibition result in data set [3] was “Tde”; in data set [4] it was “Dde”; in [5], “Dde”; in data set [7], “Dde”; in data set [16] it was “Dde”. The GI50 in data set [6] was 14.5 µM; in [8], 15.1 µM; in data set [11], more than 40 µM; in [17] it was 8.46 µM. Also, the inhibition entry in data set [9] and in [13] was “Active” each time. Also, the Activity result in data set [10] was “Non-Toxic”; in [12] it was 60%; in [14], “Dde”; in [15], “Non-Toxic”; in [1], 14%; in data set [2], 52%.
Take `COc1ccc(-c2cc(-c3ccccc3)nc3[nH]nc(N)c23)cc1`: the figures for the Activity in data set [1] and in [2] were 25% and 74%, respectively.
`COc1ccc(-c2cc(-c3ccccc3)nc3c2c(N)nn3C)cc1`: the Activity is 102% in data set [1] and 145% in [2].
For `COc1ccc(-c2cc(-c3ccc(OC)cc3)c3c(N)nn(C)c3n2)cc1` the same measures were 94% and 154%.
For the molecule `Nc1n[nH]c2nc(-c3ccccc3)cc(-c3ccc(F)cc3)c12`, the inhibition result in [4] was “Dde”. The concentration for half-maximal inhibition (IC50) in [18] stood at 1.3 µM; in data set [20], 4.1 µM. Besides, in data set [19], the Ratio IC50 was found to be 4. Also, the Activity turned out to be 31% in data set [1] and 62% in [2].
`COc1ccc(-c2cc(-c3cccc(OC)c3)nc3[nH]nc(N)c23)cc1`: the Activity in data set [1] worked out at 41%; in data set [2], 92%.
For the molecule `COc1ccccc1-c1cc(-c2ccc(C)cc2)c2c(N)n[nH]c2n1`, the Activity stood at 61% in data set [1] and 123% in [2].
On to `Cn1nc(N)c2cccnc21`, for which the Activity in data set [1] was 106%; in data set [2], 95%.
Consider `COc1cccc(-c2cc(-c3ccc(F)cc3)c3c(N)n[nH]c3n2)c1`, for which the Activity in data set [1] turned out to be 51%; in data set [2], 82%.
On to `COc1ccc(-c2cc(-c3ccc(C)cc3)c3c(N)n[nH]c3n2)cc1`, for which the Activity in data set [1] came to 45%; in [2] it was 82%.
Take `Cn1nc(N)c2c(-c3ccccc3)cc(-c3ccccc3)nc21`: the Activity is 80% in [1] and 117% in [2].
Take `COc1ccc(-c2cc(-c3ccc(OC)cc3)c3c(N)n[nH]c3n2)cc1`: the Activity is 60% in [1] and 101% in data set [2].
Regarding `Cc1cc(Nc2cc(N)ncn2)c(=O)n2c1C(=O)NC21CCCCC1`, the result in data set [21], in [22] and in data set [23] was Active.
`COc1cccc(-c2cc(-c3ccccc3)c3c(N)n[nH]c3n2)c1`: the inhibition entry in [4] is “Dde”. Besides, the half-maximal inhibitory concentration (IC50) in data set [18] came out at 4.2 µM; in [20] it was 22 µM. For the same molecule, in data set [19], the Ratio IC50 was 4. For the same molecule, the Activity in data set [1] was 38%; in data set [2], 74%.
Take `Nc1n[nH]c2ncccc12`: the Activity in data set [1] was 95%; in data set [2], 102%.
